Measurements as given in publication PMC3562655 (Journal of bone and mineral research : the official journal …, 2013).

Columns and labels:
ENPP1 = target: T1, ENPP1 (Homo sapiens, UniProt P22413); settings: cited from earlier work
T1 sequence (P22413 98-925 limits assumed): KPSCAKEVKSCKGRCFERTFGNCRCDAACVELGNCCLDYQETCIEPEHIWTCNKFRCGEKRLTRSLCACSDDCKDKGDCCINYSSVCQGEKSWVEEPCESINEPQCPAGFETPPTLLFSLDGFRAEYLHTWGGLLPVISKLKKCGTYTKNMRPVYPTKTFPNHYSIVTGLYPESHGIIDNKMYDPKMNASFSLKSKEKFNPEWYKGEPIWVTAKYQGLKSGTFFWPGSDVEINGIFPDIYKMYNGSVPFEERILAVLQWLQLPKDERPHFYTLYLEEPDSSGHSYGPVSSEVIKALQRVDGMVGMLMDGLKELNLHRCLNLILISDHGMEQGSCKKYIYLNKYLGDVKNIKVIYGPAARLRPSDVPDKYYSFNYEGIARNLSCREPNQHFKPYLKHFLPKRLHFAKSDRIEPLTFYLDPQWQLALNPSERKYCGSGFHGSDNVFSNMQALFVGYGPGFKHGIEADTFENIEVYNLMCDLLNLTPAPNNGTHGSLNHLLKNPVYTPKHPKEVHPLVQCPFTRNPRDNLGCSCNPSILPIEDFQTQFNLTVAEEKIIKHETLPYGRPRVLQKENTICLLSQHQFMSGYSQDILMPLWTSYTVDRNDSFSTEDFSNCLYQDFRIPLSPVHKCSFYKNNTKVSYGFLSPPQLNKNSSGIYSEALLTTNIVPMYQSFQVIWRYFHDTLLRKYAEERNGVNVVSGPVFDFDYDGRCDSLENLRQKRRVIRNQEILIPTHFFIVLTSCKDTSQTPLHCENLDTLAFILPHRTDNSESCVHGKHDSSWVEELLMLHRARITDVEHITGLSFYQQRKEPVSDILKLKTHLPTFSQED

Enpp1^-/- VSMCs = test: Calcification assay, Alizarin Red staining of Enpp1-/- VSMCs; format: cell-based, mouse; settings: 21 days, β-glycerophosphate, inhibitor 30 μmol/L
Summary of the method: (§1)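 Aortic VSMCs from WT, Enpp1-/- or Phospho1-/- mice were isolated by collagenase digestion and grown in triplicate for 21 days. Medium was α-MEM with 50 µg/mL ascorbic acid plus 2.5 mmol/L β-glycerophosphate (all genotypes) or 3 mmol/L sodium phosphate (WT), changed every second day. Test compound (DMSO; final 30 µmol/L), alone or combined, was added at each change. Staining used 2% Alizarin Red (pH 4.2, 30 min RT), then 10% cetylpyridinium chloride extraction, absorbance read. Values are % of vehicle control, mean ± S.E.M.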

[1] = target: T2, purified recombinant human PHOSPHO1 (Homo sapiens, UniProt Q8TCT1); test: PHOSPHO1 inhibition, Biomol Green colorimetric phosphate release assay; format: biochemical; settings: for IC50: pH 6.7, 60 min room temperature
T2 sequence (Q8TCT1 1-292 isoform Q8TCT1-3): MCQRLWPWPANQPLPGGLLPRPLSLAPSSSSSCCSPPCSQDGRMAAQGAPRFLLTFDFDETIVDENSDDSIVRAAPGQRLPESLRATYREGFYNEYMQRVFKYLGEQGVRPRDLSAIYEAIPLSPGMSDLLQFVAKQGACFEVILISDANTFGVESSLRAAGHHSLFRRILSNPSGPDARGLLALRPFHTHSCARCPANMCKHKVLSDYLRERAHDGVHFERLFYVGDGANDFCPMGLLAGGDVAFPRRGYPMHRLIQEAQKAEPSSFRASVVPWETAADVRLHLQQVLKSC

Phospho1^-/- VSMCs = test: Calcification assay, Alizarin Red staining of Phospho1-/- VSMCs; format: cell-based, mouse; settings: 21 days, β-glycerophosphate, inhibitor 30 μmol/L
Summary of the method: as §1

PHOSPHO1 = target: T3, PHOSPHO1 (Homo sapiens, UniProt Q8TCT1); test: Mechanism of PHOSPHO1 inhibition, double reciprocal plots; format: biochemical
T3 sequence (Q8TCT1 1-292 isoform Q8TCT1-3): T2 sequence (Q8TCT1 1-292 isoform Q8TCT1-3)

WT VSMCs = test: Calcification assay, Alizarin Red staining of WT VSMCs; format: cell-based, mouse
Summary of the method: as §1

[2] = test system: Phospho1^-/- chondrocytes; test: Mineralization of Phospho1-/- chondrocytes; format: cell-based; settings: not shown
TNAP = target: T4, TNAP (Homo sapiens, UniProt P05186); settings: ref Ciancaglini et al. (2010), 25, 42; cited from earlier work
T4 sequence (P05186 18-502 limits assumed): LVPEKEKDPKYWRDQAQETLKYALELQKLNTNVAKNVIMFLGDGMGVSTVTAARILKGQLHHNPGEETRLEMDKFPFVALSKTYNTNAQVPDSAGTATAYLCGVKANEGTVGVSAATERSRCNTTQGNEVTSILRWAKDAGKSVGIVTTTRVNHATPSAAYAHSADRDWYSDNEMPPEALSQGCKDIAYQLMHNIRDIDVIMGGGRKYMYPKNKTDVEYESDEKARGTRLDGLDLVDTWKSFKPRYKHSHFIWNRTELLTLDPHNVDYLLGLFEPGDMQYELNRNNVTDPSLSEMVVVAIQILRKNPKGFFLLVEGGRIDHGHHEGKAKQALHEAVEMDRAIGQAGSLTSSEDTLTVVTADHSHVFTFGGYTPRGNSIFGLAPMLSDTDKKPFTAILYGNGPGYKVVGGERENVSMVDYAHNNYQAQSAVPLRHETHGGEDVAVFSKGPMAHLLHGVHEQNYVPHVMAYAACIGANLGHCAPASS

COc1ccc(OC)c(S(=O)(=O)Nc2cnc3ccccc3c2)c1 [MLS-0038949]
cross-inhibition of ENPP1 (ENPP1): does not cross-inhibit | effect on mineralization in words (Enpp1^-/- VSMCs): strongly reduced mineralization | inhibition of PHOSPHO1 in point experiments ([1]; inhibitor 1, 10, 30 μmol/L, substrates P-Etn and P-Cho): selectively inhibits TNAP, but not PHOSPHO1 | effect on mineralization in words (Phospho1^-/- VSMCs): significantly inhibited mineralization

Cc1c(OCC(F)(F)F)ccnc1C[S+]([O-])c1nc2ccccc2[nH]1 (stereo not shown) [Lansoprazole]
inhibition of ENPP1 activity (ENPP1; ref Ciancaglini et al. (2010), 25, 42): partially inhibits | Ki (PHOSPHO1): 160 ± 30 nM | nature of the PHOSPHO1 inhibition (PHOSPHO1; double reciprocal plots versus P-Etn): competitive | toxicity to smooth muscle cells observed in the mineralization studies (WT VSMCs): showed toxicity to smooth muscle cells | effect on mineralization in words (WT VSMCs; WT VSMCs, 21 days, inhibitor 30 μmol/L): significantly inhibited mineralization | mineralization of Phospho1-/- chondrocytes [2]: inhibited mineralization | inhibition of TNAP activity (TNAP): partially inhibits | IC50 ([1]; P-Cho IC50, substrate P-Cho 62.5 μmol/L): 60 ± 10 nM | IC50 ([1]; P-Etn IC50, substrate P-Etn 62.5 μmol/L): 70 ± 10 nM
